Measurements published in ChEMBL document CHEMBL3734675, “Synthesis, antimycobacterial and antibacterial activity of fluoroquinolone derivatives containing an 3-alkoxyimino-4-(cyclopropylanimo)methylpyrrolidine moiety” (2015).
In brackets after ≈: the same amount, converted by molar mass.

Experiments:
Assay type in all cases: functional
Escherichia coli [1] = assay: Antibacterial activity against extended-spectrum beta-lactamase producing Escherichia coli 14-1 after 18 to 24 hrs by two-fold serial dilution method
Procedure, shortened: (§1)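 Twofold serial dilution in agar media against Gram-positive and Gram-negative strains. Plates incubated at 35 °C for 18–24 h. MIC read as the lowest compound concentration giving complete inhibition of bacterial growth.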

Staphylococcus aureus [2] = assay: Antibacterial activity against methicillin-resistant Staphylococcus aureus 14-4 after 18 to 24 hrs by two-fold serial dilution method
Procedure, shortened: (§2)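 Agar media, standard twofold serial dilution. MIC is the lowest concentration giving complete inhibition of bacterial growth after incubation at 35 °C for 18–24 h. Ciprofloxacin and levofloxacin were run as comparators.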

[3] = tested on: Mycobacterium tuberculosis; assay: Antimycobacterial activity against Mycobacterium tuberculosis H37Rv ATCC 27294 incubated for 7 days by microplate Alamar Blue assay; details: H37Rv ATCC 27294, 168 h
Procedure, shortened: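 Fluorescence read-out. MIC is the lowest concentration that reduces fluorescence by at least 90% relative to the mean of replicate bacterium-only controls. Isoniazid and rifampicin were included as reference drugs.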

Staphylococcus aureus [4] = assay: Antibacterial activity against methicillin-resistant Staphylococcus aureus 14-5 after 18 to 24 hrs by two-fold serial dilution method; procedure, shortened: as §2
Pseudomonas aeruginosa [5] = assay: Antibacterial activity against Pseudomonas aeruginosa 14-15 after 18 to 24 hrs by two-fold serial dilution method; procedure, shortened: as §1
Pseudomonas aeruginosa [6] = assay: Antibacterial activity against Pseudomonas aeruginosa 14-14 after 18 to 24 hrs by two-fold serial dilution method; procedure, shortened: as §1
Streptococcus pneumoniae = assay: Antibacterial activity against methicillin-resistant Streptococcus pneumoniae ATCC 19615 after 18 to 24 hrs by two-fold serial dilution method; procedure, shortened: as §2
Staphylococcus aureus [7] = assay: Antibacterial activity against methicillin-sensitive Staphylococcus aureus 14-4 after 18 to 24 hrs by two-fold serial dilution method; procedure, shortened: as §1
Pseudomonas aeruginosa [8] = assay: Antibacterial activity against Pseudomonas aeruginosa 14-9 after 18 to 24 hrs by two-fold serial dilution method; procedure, shortened: as §1
Klebsiella pneumoniae [9] = assay: Antibacterial activity against Klebsiella pneumoniae 14-2 after 18 to 24 hrs by two-fold serial dilution method; procedure, shortened: as §1
Enterococcus faecalis [10] = assay: Antibacterial activity against Enterococcus faecalis 14-2 after 18 to 24 hrs by two-fold serial dilution method; procedure, shortened: as §1
Enterococcus faecium [11] = assay: Antibacterial activity against Enterococcus faecium 14-6 after 18 to 24 hrs by two-fold serial dilution method; procedure, shortened: as §1
Escherichia coli [12] = assay: Antibacterial activity against Escherichia coli 14-2 after 18 to 24 hrs by two-fold serial dilution method; procedure, shortened: as §1
[13] = tested on: Staphylococcus epidermidis; assay: Antibacterial activity against methicillin-resistant Staphylococcus epidermidis 14-22 after 18 to 24 hrs by two-fold serial dilution method; procedure, shortened: as §2
Klebsiella pneumoniae [14] = assay: Antibacterial activity against extended-spectrum beta-lactamase producing Klebsiella pneumoniae 14-17 after 18 to 24 hrs by two-fold serial dilution method; procedure, shortened: as §1
[15] = tested on: Staphylococcus epidermidis; assay: Antibacterial activity against methicillin-resistant Staphylococcus epidermidis 14-39 after 18 to 24 hrs by two-fold serial dilution method; procedure, shortened: as §2
Staphylococcus aureus [16] = assay: Antibacterial activity against methicillin-sensitive Staphylococcus aureus 14-1 after 18 to 24 hrs by two-fold serial dilution method; procedure, shortened: as §1
Staphylococcus aureus [17] = assay: Antibacterial activity against methicillin-sensitive Staphylococcus aureus 14-3 after 18 to 24 hrs by two-fold serial dilution method; procedure, shortened: as §1
Staphylococcus aureus [18] = assay: Antibacterial activity against Staphylococcus aureus CMCC 26003 after 18 to 24 hrs by two-fold serial dilution method; procedure, shortened: as §1
Klebsiella pneumoniae [19] = assay: Antibacterial activity against extended-spectrum beta-lactamase producing Klebsiella pneumoniae 14-19 after 18 to 24 hrs by two-fold serial dilution method; procedure, shortened: as §1
Pseudomonas aeruginosa [20] = assay: Antibacterial activity against Pseudomonas aeruginosa ATCC 27853 after 18 to 24 hrs by two-fold serial dilution method; procedure, shortened: as §1
Escherichia coli [21] = assay: Antibacterial activity against extended-spectrum beta-lactamase producing Escherichia coli 14-2 after 18 to 24 hrs by two-fold serial dilution method; procedure, shortened: as §1
Klebsiella pneumoniae [22] = assay: Antibacterial activity against Klebsiella pneumoniae 14-3 after 18 to 24 hrs by two-fold serial dilution method; procedure, shortened: as §1
[23] = tested on: Staphylococcus epidermidis; assay: Antibacterial activity against methicillin-sensitive Staphylococcus epidermidis 14-2 after 18 to 24 hrs by two-fold serial dilution method; procedure, shortened: as §1
Pseudomonas aeruginosa [24] = assay: Antibacterial activity against Pseudomonas aeruginosa 14-16 after 18 to 24 hrs by two-fold serial dilution method; procedure, shortened: as §1
[25] = tested on: Staphylococcus epidermidis; assay: Antibacterial activity against methicillin-resistant Staphylococcus epidermidis 14-21 after 18 to 24 hrs by two-fold serial dilution method; procedure, shortened: as §2
Escherichia coli [26] = assay: Antibacterial activity against Escherichia coli 14-1 after 18 to 24 hrs by two-fold serial dilution method; procedure, shortened: as §1
Enterococcus faecium [27] = assay: Antibacterial activity against Enterococcus faecium 14-2 after 18 to 24 hrs by two-fold serial dilution method; procedure, shortened: as §1
Klebsiella pneumoniae [28] = assay: Antibacterial activity against Klebsiella pneumoniae 14-4 after 18 to 24 hrs by two-fold serial dilution method; procedure, shortened: as §1
Klebsiella pneumoniae [29] = assay: Antibacterial activity against extended-spectrum beta-lactamase producing Klebsiella pneumoniae 14-18 after 18 to 24 hrs by two-fold serial dilution method; procedure, shortened: as §1
Enterococcus faecalis [30] = assay: Antibacterial activity against Enterococcus faecalis 14-1 after 18 to 24 hrs by two-fold serial dilution method; procedure, shortened: as §1
[31] = tested on: Staphylococcus epidermidis; assay: Antibacterial activity against methicillin-resistant Staphylococcus epidermidis 14-37 after 18 to 24 hrs by two-fold serial dilution method; procedure, shortened: as §2
Enterococcus faecium [32] = assay: Antibacterial activity against Enterococcus faecium 14-5 after 18 to 24 hrs by two-fold serial dilution method; procedure, shortened: as §1
Escherichia coli [33] = assay: Antibacterial activity against Escherichia coli ATCC 25922 after 18 to 24 hrs by two-fold serial dilution method; procedure, shortened: as §1
Klebsiella pneumoniae [34] = assay: Antibacterial activity against Klebsiella pneumoniae 14-1 after 18 to 24 hrs by two-fold serial dilution method; procedure, shortened: as §1

SMILES | MIC (Escherichia coli [1]) [µg/mL] | MIC (Staphylococcus aureus [2]) [µg/mL] | MIC90 [3] [µg/mL] | MIC (Staphylococcus aureus [4]) [µg/mL] | MIC (Pseudomonas aeruginosa [5]) [µg/mL] | MIC (Pseudomonas aeruginosa [6]) [µg/mL] | MIC (Streptococcus pneumoniae) [µg/mL] | MIC (Staphylococcus aureus [7]) [µg/mL] | MIC (Pseudomonas aeruginosa [8]) [µg/mL] | MIC (Klebsiella pneumoniae [9]) [µg/mL] | MIC (Enterococcus faecalis [10]) [µg/mL] | MIC (Enterococcus faecium [11]) [µg/mL] | MIC (Escherichia coli [12]) [µg/mL] | MIC [13] [µg/mL] | MIC (Klebsiella pneumoniae [14]) [µg/mL] | MIC [15] [µg/mL] | MIC (Staphylococcus aureus [16]) [µg/mL] | MIC (Staphylococcus aureus [17]) [µg/mL] | MIC (Staphylococcus aureus [18]) [µg/mL] | MIC (Klebsiella pneumoniae [19]) [µg/mL] | further results
O=C(O)c1cn([C@@H]2C[C@@H]2F)c2nc(N3C/C(=N/OCc4ccccc4)C(CNC4CC4)C3)c(F)cc2c1=O (stereo not given in full) | 16 (≈ 30.6 µM) | 32 (≈ 61.1 µM) | 2.1 (≈ 4.01 µM) | 8 (≈ 15.3 µM) | 64 (≈ 122 µM) | 64 (≈ 122 µM) | 1 (≈ 1.91 µM) | 16 (≈ 30.6 µM) | 8 (≈ 15.3 µM) | 64 (≈ 122 µM) | 1 (≈ 1.91 µM) | 32 (≈ 61.1 µM) | > 128 | 8 (≈ 15.3 µM) | 64 (≈ 122 µM) | 64 (≈ 122 µM) | 4 (≈ 7.64 µM) | 4 (≈ 7.64 µM) | < 0.008 | 128 (≈ 244 µM) | MIC (Pseudomonas aeruginosa [20]): 32 µg/mL (≈ 61.1 µM); MIC (Escherichia coli [21]): > 128 µg/mL; MIC (Klebsiella pneumoniae [22]): 128 µg/mL (≈ 244 µM); MIC [23]: 32 µg/mL (≈ 61.1 µM); MIC (Pseudomonas aeruginosa [24]): 64 µg/mL (≈ 122 µM); MIC [25]: 16 µg/mL (≈ 30.6 µM); MIC (Escherichia coli [26]): > 128 µg/mL; MIC (Enterococcus faecium [27]): 8 µg/mL (≈ 15.3 µM); MIC (Klebsiella pneumoniae [28]): > 128 µg/mL; MIC (Klebsiella pneumoniae [29]): 64 µg/mL (≈ 122 µM); MIC (Enterococcus faecalis [30]): 64 µg/mL (≈ 122 µM); MIC [31]: 16 µg/mL (≈ 30.6 µM); MIC (Enterococcus faecium [32]): 16 µg/mL (≈ 30.6 µM); MIC (Escherichia coli [33]): 0.25 µg/mL (≈ 0.478 µM); MIC (Klebsiella pneumoniae [34]): 128 µg/mL (≈ 244 µM)
CCO/N=C1/CN(c2nc3c(cc2F)c(=O)c(C(=O)O)cn3-c2nc(N)c(F)cc2F)CC1CNC1CC1 (stereo not given) | 32 (≈ 60.2 µM) | 64 (≈ 120 µM) | 22 (≈ 41.4 µM) | 8 (≈ 15.1 µM) | 128 (≈ 241 µM) | 128 (≈ 241 µM) | 16 (≈ 30.1 µM) | 32 (≈ 60.2 µM) | 32 (≈ 60.2 µM) | 64 (≈ 120 µM) | 4 (≈ 7.53 µM) | 128 (≈ 241 µM) | > 128 | 32 (≈ 60.2 µM) | 128 (≈ 241 µM) | 64 (≈ 120 µM) | 16 (≈ 30.1 µM) | 32 (≈ 60.2 µM) | 0.125 (≈ 0.235 µM) | 128 (≈ 241 µM) | MIC (Pseudomonas aeruginosa [20]): 32 µg/mL (≈ 60.2 µM); MIC (Escherichia coli [21]): > 128 µg/mL; MIC (Klebsiella pneumoniae [22]): 128 µg/mL (≈ 241 µM); MIC [23]: > 128 µg/mL; MIC (Pseudomonas aeruginosa [24]): 128 µg/mL (≈ 241 µM); MIC [25]: 128 µg/mL (≈ 241 µM); MIC (Escherichia coli [26]): > 128 µg/mL; MIC (Enterococcus faecium [27]): 64 µg/mL (≈ 120 µM); MIC (Klebsiella pneumoniae [28]): > 128 µg/mL; MIC (Klebsiella pneumoniae [29]): 128 µg/mL (≈ 241 µM); MIC (Enterococcus faecalis [30]): 128 µg/mL (≈ 241 µM); MIC [31]: 64 µg/mL (≈ 120 µM); MIC (Enterococcus faecium [32]): 32 µg/mL (≈ 60.2 µM); MIC (Escherichia coli [33]): 4 µg/mL (≈ 7.53 µM); MIC (Klebsiella pneumoniae [34]): 64 µg/mL (≈ 120 µM)
